Where two headings read alike, the source gives them in different places.
Assays:
[1] = Food effect on peposertib pharmacokinetics, Part FE; type: in vivo, human; details: after a single dose, sampling did not cover tmax
[2] = tested on: patients with advanced solid tumors; details: Part A
[3] = tested on: patients with advanced solid tumors; details: Part B, 100-250 mg q.d.
[4] = 50-mg film-coated hot melt extrudate tablets; estimated; cited from earlier work
[5] = tested on: advanced solid tumors; test: Best overall response per RECIST version 1.1, Part A; type: in vivo, human
[6] = tested on: patients with advanced solid tumors; test: Safety; type: in vivo, human; details: Part FE
[7] = tested on: advanced solid tumors; test: Disease control by baseline PD-L1 and DNA-PK immunohistochemistry; type: in vivo, human
How it was run: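 Immunohistochemistry on pretreatment archival tumor tissue; in Parts A and B, fresh samples were taken when no archival tissue was available. DNA-PK staining was scored as an H-score combining prevalence and staining intensity, then related to disease control.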

[8] = healthy volunteers; cited from earlier work
[9] = tested on: DNA-PK; details: previous studies; cited from earlier work
[10] = Peposertib plasma pharmacokinetics, Part A; type: in vivo, human; details: Parts A and B

For `COc1ccc([C@@H](O)c2cc(-c3ncnc4cc(N5CCOCC5)ccc34)c(F)cc2Cl)nn1` [Peposertib], the “Effect of food on peposertib Cmax” value [1] was “food delayed peposertib Cmax”, the “DLT by preferred term: Acute kidney injury” value (from here on “DLT … Acute kidney injury”) ([2]; 100 mg b.i.d.) was 0 n (%) and the “DLT by preferred term: Febrile neutropenia” value (“DLT … Febrile neutropenia” below) ([2]; 100 mg b.i.d.) was 0 n (%). For the same compound, the “DLT by preferred term: Neutropenia” value ([2]; 100 mg b.i.d.) was 0 n (%), the “DLT by preferred term: Neutrophil count decreased” value (shortened to “DLT … Neutrophil count decreased”) ([2]; 100 mg b.i.d.) was 0 n (%) and the “DLT by preferred term: Pneumonitis” value ([2]; 100 mg b.i.d.) was 0 n (%). For the same compound, the “DLT by preferred term: Pyrexia” value ([2]; 100 mg b.i.d.) was 0 n (%), the “DLT by preferred term: Rash” value ([2]; 100 mg b.i.d.) was 0 n (%) and the “DLTs per patient: 1” value ([2]; 100 mg b.i.d.) was 0 n (%). The “DLTs per patient: 2” value ([2]; 100 mg b.i.d.) was 0 n (%), the “DLTs per patient: ≥3” value ([2]; 100 mg b.i.d.) was 0 n (%) and the “Patients with DLT” value ([2]; 100 mg b.i.d.) was 0 n (%). For the same compound, the “DLT … Acute kidney injury” value ([2]; 200 mg b.i.d.) was 0 n (%), the “DLT … Febrile neutropenia” value ([2]; 200 mg b.i.d.) was 0 n (%) and the “DLT by preferred term: Neutropenia” value ([2]; 200 mg b.i.d.) was 0 n (%). For the same compound, the “DLT … Neutrophil count decreased” value ([2]; 200 mg b.i.d.) was 0 n (%), the “DLT by preferred term: Pneumonitis” value ([2]; 200 mg b.i.d.) was 0 n (%) and the “DLT by preferred term: Pyrexia” value ([2]; 200 mg b.i.d.) was 0 n (%). The “DLT by preferred term: Rash” value ([2]; 200 mg b.i.d.) was 0 n (%), the “DLTs per patient: 1” value ([2]; 200 mg b.i.d.) was 0 n (%) and the “DLTs per patient: 2” value ([2]; 200 mg b.i.d.) was 0 n (%). The “DLTs per patient: ≥3” value ([2]; 200 mg b.i.d.) was 0 n (%), the “Patients with DLT” value ([2]; 200 mg b.i.d.) was 0 n (%) and the “DLT … Acute kidney injury” value ([2]; 250 mg b.i.d.) was 0 n (%). For the same compound, the “DLT … Febrile neutropenia” value ([2]; 250 mg b.i.d.) was 0 n (%), the “DLT by preferred term: Neutropenia” value ([2]; 250 mg b.i.d.) was 0 n (%) and the “DLT … Neutrophil count decreased” value ([2]; 250 mg b.i.d.) was 0 n (%). The “DLT by preferred term: Pneumonitis” value ([2]; 250 mg b.i.d.) was 1 (50.0) n (%), the “DLT by preferred term: Pyrexia” value ([2]; 250 mg b.i.d.) was 0 n (%) and the “DLT by preferred term: Rash” value ([2]; 250 mg b.i.d.) was 0 n (%). The “DLTs per patient: 1” value ([2]; 250 mg b.i.d.) was 1 (50.0) n (%), the “DLTs per patient: 2” value ([2]; 250 mg b.i.d.) was 0 n (%) and the “DLTs per patient: ≥3” value ([2]; 250 mg b.i.d.) was 0 n (%). The “Patients with DLT” value ([2]; 250 mg b.i.d.) was 1 (50.0) n (%), the “DLT … Acute kidney injury” value ([2]; 300 mg b.i.d.) was 0 n (%) and the “DLT … Febrile neutropenia” value ([2]; 300 mg b.i.d.) was 0 n (%). For the same compound, the “DLT by preferred term: Neutropenia” value ([2]; 300 mg b.i.d.) was 0 n (%), the “DLT … Neutrophil count decreased” value ([2]; 300 mg b.i.d.) was 0 n (%) and the “DLT by preferred term: Pneumonitis” value ([2]; 300 mg b.i.d.) was 1 (25.0) n (%). For the same compound, the “DLT by preferred term: Pyrexia” value ([2]; 300 mg b.i.d.) was 0 n (%), the “DLT by preferred term: Rash” value ([2]; 300 mg b.i.d.) was 0 n (%) and the “DLTs per patient: 1” value ([2]; 300 mg b.i.d.) was 1 (25.0) n (%). The “DLTs per patient: 2” value ([2]; 300 mg b.i.d.) was 0 n (%), the “DLTs per patient: ≥3” value ([2]; 300 mg b.i.d.) was 0 n (%) and the “Patients with DLT” value ([2]; 300 mg b.i.d.) was 1 (25.0) n (%). For the same compound, the “DLT … Acute kidney injury” value ([2]; 400 mg b.i.d.) was 1 (25.0) n (%), the “DLT … Febrile neutropenia” value ([2]; 400 mg b.i.d.) was 1 (25.0) n (%) and the “DLT by preferred term: Neutropenia” value ([2]; 400 mg b.i.d.) was 1 (25.0) n (%). For the same compound, the “DLT … Neutrophil count decreased” value ([2]; 400 mg b.i.d.) was 1 (25.0) n (%), the “DLT by preferred term: Pneumonitis” value ([2]; 400 mg b.i.d.) was 0 n (%) and the “DLT by preferred term: Pyrexia” value ([2]; 400 mg b.i.d.) was 1 (25.0) n (%). For the same compound, the “DLT by preferred term: Rash” value ([2]; 400 mg b.i.d.) was 1 (25.0) n (%), the “DLTs per patient: 1” value ([2]; 400 mg b.i.d.) was 1 (25.0) n (%) and the “DLTs per patient: 2” value ([2]; 400 mg b.i.d.) was 1 (25.0) n (%). The “DLTs per patient: ≥3” value ([2]; 400 mg b.i.d.) was 1 (25.0) n (%), the “Patients with DLT” value ([2]; 400 mg b.i.d.) was 3 (75.0) n (%) and the DLT [3] was “no DLT was reported”. The “Increase in bioavailability versus capsules” value [4] was 75%, the “Patients with complete response (CR) or partial response (PR)” value [5] was “no patients” and the “Best overall response of stable disease (SD) or non-CR/non-PD” value ([5]; all dose levels) was 17.2%. For the same compound, the “Serious TEAE: sepsis” value ([6]; 100 mg b.i.d.) was 2/4, the IRR ([6]; 100 mg b.i.d., all grade) was 1 (25.0) n (%) and the “Immune-related AE” value ([6]; 100 mg b.i.d., all grade) was 0 n (%). The “Serious TEAE” value ([6]; 100 mg b.i.d., all grade) was 2 (50.0) n (%), the “Serious TEAE, peposertib related” value ([6]; 100 mg b.i.d., all grade) was 1 (25.0) n (%) and the “Serious TEAE, treatment related” value ([6]; 100 mg b.i.d., all grade) was 1 (25.0) n (%). The TEAE ([6]; 100 mg b.i.d., all grade) was 4 (100.0) n (%), the “TEAE leading to death” value ([6]; 100 mg b.i.d., all grade) was 1 (25.0) n (%) and the “TEAE, peposertib related” value ([6]; 100 mg b.i.d., all grade) was 3 (75.0) n (%). The “TEAE, treatment related” value ([6]; 100 mg b.i.d., all grade) was 3 (75.0) n (%), the “Treatment-related AE leading to death” value ([6]; 100 mg b.i.d., all grade) was 0 n (%) and the IRR ([6]; 100 mg b.i.d., grade ≥3) was 0 n (%). For the same compound, the “Immune-related AE” value ([6]; 100 mg b.i.d., grade ≥3) was 0 n (%), the “Serious TEAE” value ([6]; 100 mg b.i.d., grade ≥3) was 2 (50.0) n (%) and the “Serious TEAE, peposertib related” value ([6]; 100 mg b.i.d., grade ≥3) was 1 (25.0) n (%). The “Serious TEAE, treatment related” value ([6]; 100 mg b.i.d., grade ≥3) was 1 (25.0) n (%), the TEAE ([6]; 100 mg b.i.d., grade ≥3) was 3 (75.0) n (%) and the “TEAE leading to death” value ([6]; 100 mg b.i.d., grade ≥3) was 1 (25.0) n (%). For the same compound, the “TEAE, peposertib related” value ([6]; 100 mg b.i.d., grade ≥3) was 1 (25.0) n (%), the “TEAE, treatment related” value ([6]; 100 mg b.i.d., grade ≥3) was 1 (25.0) n (%) and the “Treatment-related AE leading to death” value ([6]; 100 mg b.i.d., grade ≥3) was 0 n (%). The IRR ([6]; 200 mg b.i.d., all grade) was 1 (20.0) n (%), the “Immune-related AE” value ([6]; 200 mg b.i.d., all grade) was 2 (40.0) n (%) and the “Serious TEAE” value ([6]; 200 mg b.i.d., all grade) was 3 (60.0) n (%). The “Serious TEAE, peposertib related” value ([6]; 200 mg b.i.d., all grade) was 1 (20.0) n (%), the “Serious TEAE, treatment related” value ([6]; 200 mg b.i.d., all grade) was 2 (40.0) n (%) and the TEAE ([6]; 200 mg b.i.d., all grade) was 5 (100.0) n (%). The “TEAE leading to death” value ([6]; 200 mg b.i.d., all grade) was 1 (20.0) n (%), the “TEAE, peposertib related” value ([6]; 200 mg b.i.d., all grade) was 5 (100.0) n (%) and the “TEAE, treatment related” value ([6]; 200 mg b.i.d., all grade) was 5 (100.0) n (%). The “Treatment-related AE leading to death” value ([6]; 200 mg b.i.d., all grade) was 0 n (%), the IRR ([6]; 200 mg b.i.d., grade ≥3) was 1 (20.0) n (%) and the “Immune-related AE” value ([6]; 200 mg b.i.d., grade ≥3) was 2 (40.0) n (%). The “Serious TEAE” value ([6]; 200 mg b.i.d., grade ≥3) was 3 (60.0) n (%), the “Serious TEAE, peposertib related” value ([6]; 200 mg b.i.d., grade ≥3) was 1 (20.0) n (%) and the “Serious TEAE, treatment related” value ([6]; 200 mg b.i.d., grade ≥3) was 2 (40.0) n (%). The TEAE ([6]; 200 mg b.i.d., grade ≥3) was 4 (80.0) n (%), the “TEAE leading to death” value ([6]; 200 mg b.i.d., grade ≥3) was 1 (20.0) n (%) and the “TEAE, peposertib related” value ([6]; 200 mg b.i.d., grade ≥3) was 3 (60.0) n (%). For the same compound, the “TEAE, treatment related” value ([6]; 200 mg b.i.d., grade ≥3) was 4 (80.0) n (%), the “Treatment-related AE leading to death” value ([6]; 200 mg b.i.d., grade ≥3) was 0 n (%) and the “Discontinuation of all study treatments due to AEs” value ([6]; all dose levels) was 4 (44.4%). The “Peposertib-related TEAE: diarrhea” value ([6]; all dose levels) was 4 (44.4%), the “Peposertib-related TEAE: fatigue” value ([6]; all dose levels) was 5 (55.6%) and the “Patients with SD among PD-L1+ tumors” value ([7]; Part A) was “two of seven”. For the same compound, the “Patients with SD among PD-L1− tumors” value ([7]; Part A) was “two of 17”, the “Patients with SD among PD-L1+ tumors” value ([7]; Part B) was “two of seven” and the “Patients with SD among PD-L1− tumors” value ([7]; Part B) was “three of nine”. For the same compound, the “Association between DNA-PK H-score and disease control” value ([7]; Parts A, B and FE) was “No association”, the Food effect [8] was “only a mild food effect” and the DNA-PK inhibition [9] was “time- and concentration-dependent manner”. The “Peposertib exposure versus dose” value ([10]; across all dose levels after single or multiple (q.d. and b.i.d.) doses) was “generally proportional to the dose” and the Accumulation ([10]; after q.d. and b.i.d. dosing) was “Some accumulation was observed”.

— paper PMC10937199 (ESMO Open, 2024)
